Published values of several laboratories.
Lines come from different studies, so protocols differ.
CDK9: Cyclin-dependent kinase 9 (CDK9, Homo sapiens, UniProt P50750)

`C1=C/COCc2cc(ccc2OCCN2CCCC2)Nc2nccc(n2)-c2cccc(c2)COC/1` has a remaining binding of 64% (CDK9; binding; 0.1 µM).
With `CC(C)(C)c1cnc(CSc2cnc(NC(=O)C3CCN(C(=O)CCCCCCCCCCCN4Cc5cc6c(cc5C4)C(=O)N(C4CCC(=O)NC4=O)C6=O)CC3)s2)o1` (stereo not drawn) the inhibition was 78% (CDK9; protein level, degrader, western blot; TC-71; 25 nM).
`N#Cc1ccc(NC(=O)Nc2ccccc2)cc1` has a remaining binding of 100% (CDK9; cell-free assay, competition with immobilised ligand; 25 µM).
The remaining binding of `COc1ccc2oc(-c3ccc4nc(N)oc4c3)c/c(=N\c3ccccc3NC(=O)CCN)c2c1` is reported as 93% (Cyclin-dependent kinase 9, with cyclin T1 (CDK9, Homo sapiens, UniProt P50750); binding; 1 µM).
`Cc1cc(S(=O)(=O)N[C@H]2CC[C@H](CN3CCN(c4ccc(C5CCC(=O)NC5=O)cc4F)CC3)CC2)ccc1Nc1ncc(C(F)(F)F)c(N2CCC[C@](C)(O)C2)n1` (stereo partly drawn) gave a remaining binding of 78% (CDK9; binding, competition with immobilised ligand; 1 µM).
The remaining binding of `COc1ccc2[nH]c3c4[nH]c5ccc(OC)cc5c4c4c(c3c2c1)C(=O)NC4=O` is reported as 58% (CDK9; binding; 1 µM).
For `C[C@]1(O)CCCN(c2nc(Nc3ccc(S(=O)(=O)N[C@H]4CC[C@H](CN5CCN(c6ccc(C7CCC(=O)NC7=O)cc6F)CC5)CC4)cc3F)ncc2C(F)(F)F)C1` (stereo partly drawn), the remaining binding was 95% (CDK9; binding, competition with immobilised ligand; 1 µM).
With `CC(C)(C)c1cnc(CSc2cnc(NC(=O)C3CCN(C(=O)CCCCN4Cc5cc6c(cc5C4)C(=O)N(C4CCC(=O)NC4=O)C6=O)CC3)s2)o1` (stereo not drawn) the inhibition was 80.1% (CDK9; protein level, degrader, western blot; TC-71; 25 nM).
For `CC#CC(=O)N1CCC[C@H]1c1nc(-c2ccc(C(=O)Nc3ccccn3)cc2)c2c(N)nccn12`, the inhibition was 0% (CDK9; enzyme activity, inhibitor; 1 µM).
With `CN1CCN(C(=O)c2ccc(NC(=O)Nc3ccc(N(C)c4ccnc(Nc5ccc(CS(C)(=O)=O)cc5)n4)cc3)cc2)CC1` the remaining binding was 69% (CDK9; binding; 1 µM).
The inhibition of `CC(C)(C)c1cnc(CSc2cnc(NC(=O)C3CCN(CC(=O)NCCOCCOCCOCCNc4cccc5c4C(=O)N(C4CCC(=O)NC4=O)C5=O)CC3)s2)o1` (stereo not drawn) is reported as 36.8% (CDK9; protein level, degrader, western blot; TC-71; 25 nM).
`C=CC(=O)N1CCC[C@@H](n2nc(-c3ccc(Oc4ccccc4)cc3)c3c(N)ncnc32)C1` gave an inhibition of 2% (CDK9; enzyme activity, inhibitor; 1 µM).
